Laboratory results from ChEMBL document CHEMBL1140185, “Conjugated chitosan as a novel platform for oral delivery of paclitaxel” (J Med Chem, 2008).
≈ marks a conversion by molar mass, not a printed value.

What was measured:
[1] = Oral bioavailability in cyclosporine A pretreated ICR mouse; type: ADME, organism-based; conditions: in vivo, in the assay text read “in ICR mouse” for “in cyclosporine A pretreated ICR mouse”
Summary of the method: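 ICR mice (25-30 g) fasted 12 h, then gavaged with PTX or conjugate (PTX-equivalent). The oral solution included 15 mg/kg cyclosporine A where given. Retro-orbital blood spun at 3000g for 20 min; plasma PTX measured by HPLC. n = 4-5.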

NCI-H358 [2] = test: Antitumor activity against human NCI-H358 cells xenografted NCR nu/nu mouse assessed as suppression of tumor growth at 10 mg/kg, iv; type: functional
Summary of the method: (§1)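 Female athymic NCR nu/nu mice (20-25 g), inoculated sc with about 6 × 10^6 NCI-H358 cells. Dosing began at tumors ≥150 mm3: 10 mg/kg/day formulated PTX iv, or conjugate po, every other day for six doses. Saline and LMWC controls. Caliper volumes taken as (1/2)(L × W2), and body weight tracked. n = 8-12; Student's t-test.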

Mus musculus [3] = test: Toxicity in human NCI-H358 cells xenografted NCR nu/nu mouse assessed as decrease in body weight at 10 mg/kg, iv; type: organism-based; design: dose 10 mg/kg, route intravenous; conditions: in vivo; summary of the method: as §1
Mus musculus [4] = test: Bioavailability in ICR mouse at 10 mg/kg, iv; type: ADME, organism-based; conditions: in vivo
Summary of the method: (§2)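 ICR mice (25-30 g). IV arm: 10 mg/kg PTX in cremophor EL/ethanol via tail vein. Oral arm: 5 or 10 mg PTX-equivalent/kg conjugate in 10% DMSO by gavage after a 12 h fast. Retro-orbital blood taken into sodium citrate and spun 800g for 20 min. Plasma extracted with ethyl acetate; free PTX measured by HPLC. Oral bioavailability is relative to 10 mg/kg IV. n = 5.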

[5] = AUC (0 to 48 hrs) in ICR mouse at 10 mg/kg, iv; type: ADME, organism-based; design: time < 48 hr, dose 10 mg/kg, route intravenous; conditions: plasma; summary of the method: as §2
[6] = Drug uptake in tumor of iv dosed C57BL/6 mouse bearing mouse B16F10 cells after 30 mins; type: ADME, organism-based, C57BL6, Neoplasm, B16-F10; conditions: in vivo, 0.5 h
[7] = Half life in ICR mouse at 10 mg/kg, iv; type: ADME, organism-based; design: dose 10 mg/kg, route intravenous; conditions: in vivo; summary of the method: as §2
SK-OV-3 = test: Anticancer activity against human SKOV3 cells by MTT assay; type: functional, cell-based
MDA-MB-231 = test: Anticancer activity against human MDA-MB-231 cells by MTT assay
NCI-H358 [8] = test: Anticancer activity against human NCI-H358 cells by MTT assay; type: functional, cell-based

CC(=O)O[C@H]1C(=O)[C@@]2(C)[C@H]([C@H](OC(=O)c3ccccc3)[C@]3(O)C[C@H](OC(=O)[C@H](O)[C@@H](NC(=O)c4ccccc4)c4ccccc4)C(C)=C1C3(C)C)[C@]1(OC(C)=O)CO[C@@H]1C[C@@H]2O [PACLITAXEL]
bioavailability [1]: 0.23% | Activity (NCI-H358 [2]): 80% | Activity (Mus musculus [3]): Toxic | F (Mus musculus [4]): 100% | AUC(0-t) at 48 h [5]: 35300 ng·h/mL | Drug uptake [6]: 0.5% | half-life [7]: 33.6 min | IC50 (SK-OV-3): 4 µg/mL (≈ 4.68 µM) | IC50 (MDA-MB-231): 3.9 µg/mL (≈ 4.57 µM) | IC50 (NCI-H358 [8]): 3.8 µg/mL (≈ 4.45 µM)
